Measurements reported in ChEMBL document CHEMBL4000211, “Discovery of novel polycyclic spiro-fused carbocyclicoxindole-based anticancer agents” (Eur J Med Chem, 2017).
The source made the active and inactive calls. The calls are words filed in the database; no cut-off is given here.

What was measured:
[1] = test system: HCT-116; assay: Cell cycle arrest in human HCT116 cells assessed as accumulation at sub G1 phase at 7.5 uM after 48 hrs by propidium iodide staining-based flow cytometric method (reference value: 0.86%); type: functional
[2] = test system: HCT-116; assay: Induction of apoptosis in human HCT116 cells assessed as viable cells at 7.5 uM after 24 hrs by annexin V-FITC/propidium iodide staining-based flow cytometric method (reference value: 93.48%); type: functional; details: HCT-116, 24 h, read-out: Activity
Procedure, shortened: (§1)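 HCT116 cells seeded at 1×10⁶ cells/mL in 6-well plates for 24 h, then exposed to 0, 7.5, 10 or 12.5 μM for a further 24 h or 48 h. Cells washed twice in PBS, then stained with Annexin V-FITC plus PI (100 μg/mL stock) in binding buffer (10 mM HEPES, pH 7.4, 2.5 mM CaCl₂) for 30 min at room temperature in the dark. Early and late apoptotic fractions gated by flow cytometry.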

[3] = test system: HCT-116; assay: Induction of apoptosis in human HCT116 cells assessed as increase in cleaved caspase-3 level after 24 hrs by Western blot method; type: functional, cell-based
Procedure, shortened: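 Treated HCT116 were lysed on ice in RIPA buffer with 1% protease inhibitor cocktail and spun 13000 g, 20 min, 4 °C. Protein was quantified by BCA. Equal protein was run on SDS-PAGE, blotted to PVDF, probed with primary and HRP secondary antibodies, and detected by enhanced chemiluminescence.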

[4] = test system: A2780S; assay: Antiproliferative activity against human A2780S cells after 48 hrs by MTT assay; type: functional, cell-based
Procedure, shortened: (§2)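 Cells seeded at 3×10³/well and grown 24 h, then exposed 48 h to six final concentrations, twofold steps down from 30. MTT (5 mg/mL) was added for 2–4 h at 37 °C. Supernatant was removed, formazan dissolved in DMSO, and OD read at 570 nm. Results are given as IC50, or as percent inhibition where IC50 exceeds the top concentration. At least three runs.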

[5] = test system: HCT-116; assay: Induction of apoptosis in human HCT116 cells assessed as early apoptotic cells at 12.5 uM after 48 hrs by annexin V-FITC/propidium iodide staining-based flow cytometric method (reference value: 1.6%); type: functional
[6] = test system: HCT-116; assay: Cell cycle arrest in human HCT116 cells assessed as accumulation at G2 phase at 7.5 uM after 48 hrs by propidium iodide staining-based flow cytometric method (reference value: 31.27%); type: functional
[7] = test system: HCT-116; assay: Induction of apoptosis in human HCT116 cells assessed as early apoptotic cells at 10 uM after 24 hrs by annexin V-FITC/propidium iodide staining-based flow cytometric method (reference value: 1.9%); type: functional
[8] = test system: A2780S; assay: Antiproliferative activity against human A2780S cells at 3.75 uM after 48 hrs by MTT assay relative to control; type: functional; procedure, shortened: as §2
[9] = test system: HCT-116; assay: Induction of apoptosis in human HCT116 cells assessed as early apoptotic cells at 7.5 uM after 48 hrs by annexin V-FITC/propidium iodide staining-based flow cytometric method (reference value: 1.6%); type: functional
[10] = test system: HCT-116; assay: Induction of apoptosis in human HCT116 cells assessed as viable cells at 7.5 uM after 48 hrs by annexin V-FITC/propidium iodide staining-based flow cytometric method (reference value: 95.05%); type: functional; details: HCT-116, 48 h, read-out: Activity; procedure, shortened: as §1
[11] = test system: HCT-116; assay: Cell cycle arrest in human HCT116 cells assessed as accumulation at S phase at 7.5 uM after 48 hrs by propidium iodide staining-based flow cytometric method (reference value: 34.83%); type: functional
[12] = test system: NCI-H1299; assay: Antiproliferative activity against human NCI-H1299 cells after 48 hrs by MTT assay; type: functional, cell-based; details: NCI-H1299, 48 h; procedure, shortened: as §2
[13] = test system: HCT-116; assay: Cell cycle arrest in human HCT116 cells assessed as accumulation at sub G1 phase at 7.5 uM after 24 hrs by propidium iodide staining-based flow cytometric method (reference value: 1.73%); type: functional
[14] = test system: A2780S; assay: Antiproliferative activity against human A2780S cells at 30 uM after 48 hrs by MTT assay relative to control; type: functional; procedure, shortened: as §2
[15] = test system: HCT-116; assay: Induction of apoptosis in human HCT116 cells assessed as early apoptotic cells at 10 uM after 48 hrs by annexin V-FITC/propidium iodide staining-based flow cytometric method (reference value: 1.6%); type: functional
[16] = test system: HCT-116; assay: Cell cycle arrest in human HCT116 cells assessed as accumulation at sub G1 phase at 12.5 uM after 24 hrs by propidium iodide staining-based flow cytometric method (reference value: 1.73%); type: functional
[17] = test system: HCT-116; assay: Induction of apoptosis in human HCT116 cells assessed as viable cells at 10 uM after 48 hrs by annexin V-FITC/propidium iodide staining-based flow cytometric method (reference value: 95.05%); type: functional; details: HCT-116, 48 h, read-out: Activity; procedure, shortened: as §1
[18] = test system: HCT-116; assay: Cell cycle arrest in human HCT116 cells assessed as accumulation at G2 phase at 10 uM after 24 hrs by propidium iodide staining-based flow cytometric method (reference value: 26.10%); type: functional
[19] = test system: A549; assay: Antiproliferative activity against human A549 cells after 48 hrs by MTT assay; type: functional, cell-based; details: A549, 48 h; procedure, shortened: as §2
[20] = test system: A2780S; assay: Antiproliferative activity against human A2780S cells at 7.5 uM after 48 hrs by MTT assay relative to control; type: functional; procedure, shortened: as §2
[21] = test system: BGC-823; assay: Antiproliferative activity against human BGC823 cells after 48 hrs by MTT assay; type: functional, cell-based; details: BGC-823, 48 h; procedure, shortened: as §2
[22] = test system: HCT-116; assay: Induction of apoptosis in human HCT116 cells assessed as viable cells at 12.5 uM after 24 hrs by annexin V-FITC/propidium iodide staining-based flow cytometric method (reference value: 93.48%); type: functional; details: HCT-116, 24 h, read-out: Activity; procedure, shortened: as §1
[23] = test system: HCT-116; assay: Induction of apoptosis in human HCT116 cells assessed as necrotic cells at 12.5 uM after 24 hrs by annexin V-FITC/propidium iodide staining-based flow cytometric method (reference value: 1.85%); type: functional; procedure, shortened: as §1
[24] = test system: MCF7; assay: Antiproliferative activity against human MCF7 cells after 48 hrs by MTT assay; type: functional, cell-based; details: MCF7, 48 h; procedure, shortened: as §2
[25] = test system: HCT-116; assay: Induction of apoptosis in human HCT116 cells assessed as necrotic cells at 10 uM after 24 hrs by annexin V-FITC/propidium iodide staining-based flow cytometric method (reference value: 1.85%); type: functional
[26] = test system: HCT-116; assay: Cell cycle arrest in human HCT116 cells assessed as accumulation at sub G1 phase at 10 uM after 24 hrs by propidium iodide staining-based flow cytometric method (reference value: 1.73%); type: functional
[27] = test system: HCT-116; assay: Induction of apoptosis in human HCT116 cells assessed as nuclear fragmentation at 7.5 to 12.5 uM after 24 hrs by Hoechst 33342 staining-based fluorescence microscopic method; type: functional, cell-based
Procedure, shortened: (§3)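 HCT116 cells (1×10⁵/well) cultured 24 h, then exposed to 0, 7.5, 10 or 12.5 μM (final) for 24 h. Rinsed in PBS, fixed in 75% ethanol and checked by inverted microscopy. Then stained with Hoechst 33342 (2 μg/mL in PBS) and scored for apoptotic nuclear morphology under fluorescence microscopy.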

[28] = test system: HCT-116; assay: Induction of apoptosis in human HCT116 cells assessed as late apoptotic cells at 10 uM after 24 hrs by annexin V-FITC/propidium iodide staining-based flow cytometric method (reference value: 2.77%); type: functional
[29] = test system: HCT-116; assay: Induction of apoptosis in human HCT116 cells assessed as nuclear condensation at 7.5 to 12.5 uM after 24 hrs by Hoechst 33342 staining-based fluorescence microscopic method; type: functional, cell-based; procedure, shortened: as §3

Q: For `C[C@@H]1Oc2ccc3ccccc3c2[C@@H]2[C@@H]1C=C(C=O)[C@@H](C)[C@]21C(=O)Nc2ccccc21`, which Activity [1] is on record?
A: 4.19%

Q: And the viability at 7.5 µM [2]?
A: 89.9%

Q: And the Activity [3]?
A: Dose-dependent effect

Q: And the IC50 [4]?
A: 7.91 µM

Q: What about the Activity [5] of the same compound?
A: 47.17%

Q: And the Activity [6]?
A: 26.41%

Q: And the Activity [7]?
A: 11.32%

Q: What about the inhibition at 3.75 µM [8] of the same compound?
A: 17.7 to 24.1%

Q: What about the Activity [9] of the same compound?
A: 4.18%

Q: And the viability at 7.5 µM [10]?
A: 91.7%

Q: And the Activity [11]?
A: 23.94%

Q: What about the IC50 [12] of the same compound?
A: > 30 µM

Q: What about the Activity [13] of the same compound?
A: 3.18%

Q: What about the inhibition at 30 µM [14] of the same compound?
A: 83.8 to 85.1%

Q: And the Activity [15]?
A: 27.48%

Q: And the Activity [16]?
A: 37.03%

Q: What about the viability at 10 µM [17] of the same compound?
A: 61.5%

Q: And the Activity [18]?
A: 21.05%

Q: And the IC50 [19]?
A: 18.3 µM

Q: And the inhibition at 7.5 µM [20]?
A: 50 to 58.1%

Q: What about the IC50 [21] of the same compound?
A: > 30 µM

Q: And the viability at 12.5 µM [22]?
A: 46.6%

Q: And the Activity [23]?
A: 2.21%

Q: And the IC50 [24]?
A: 16.2 µM

Q: What about the Activity [25] of the same compound?
A: 2.46%

Q: And the Activity [26]?
A: 15.92%

Q: What about the Activity [27] of the same compound?
A: Active

Q: And the Activity [28]?
A: 10.13%

Q: What about the Activity [29] of the same compound?
A: Active
